Data published in ChEMBL document CHEMBL2417469, “Synthesis of novel analogs of 2-pyrazoline obtained from [(7-chloroquinolin-4-yl)amino]chalcones and hydrazine as potential antitumor and antimalarial agents” (Eur J Med Chem, 2013).

Columns and labels:
Format in all cases: functional
MDA-MB-435 = assay: Cytotoxicity against human MDA-MB-435 cells after 48 hrs by SRB assay; conditions: MDA-MB-435, 48 h
Method in brief: (§1)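 NCI 60-cell-line screen. Cells preincubated 24 h at 37 °C, 5% CO2; time-zero plates TCA-fixed. Compounds dissolved in DMSO and tested at five concentrations (100, 10, 1.0, 0.1, 0.01 µM) for 48 h continuous exposure. Adherent cells fixed with cold TCA (10% final), then SRB stained; absorbance at 515 nm. GI50, TGI and LC50 calculated from growth relative to time-zero and untreated controls.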

LOX IMVI = assay: Cytotoxicity against human LOXIMVI cells after 48 hrs by SRB assay; method in brief: as §1
NCI/ADR-RES = assay: Cytotoxicity against human NCI/ADR-RES cells after 48 hrs by SRB assay; method in brief: as §1
NCI-H460 = assay: Cytotoxicity against human NCI-H460 cells after 48 hrs by SRB assay; conditions: NCI-H460, 48 h; method in brief: as §1
MCF7 = assay: Cytotoxicity against human MCF7 cells after 48 hrs by SRB assay; conditions: MCF7, 48 h; method in brief: as §1
Hs-578T = assay: Cytotoxicity against human Hs578T cells after 48 hrs by SRB assay; method in brief: as §1
SF-268 = assay: Cytotoxicity against human SF268 cells after 48 hrs by SRB assay; conditions: SF-268, 48 h; method in brief: as §1
A549 = assay: Cytotoxicity against human A549/ATCC cells after 48 hrs by SRB assay; conditions: A549, 48 h; method in brief: as §1
SNB-75 = assay: Cytotoxicity against human SNB75 cells after 48 hrs by SRB assay; conditions: SNB-75, 48 h
Method in brief: (§2)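 NCI 60-cell screen. Cells grew 24 h (37 °C, 5% CO2) before compound was added. Compounds were in DMSO and diluted in medium with gentamicin, then tested at five levels (100, 10, 1.0, 0.1, 0.01 µM) with 48 h continuous exposure. Adherent cells were fixed with TCA (10% final) and stained with 0.4% SRB, absorbance read at 515 nm. A time-zero plate was included. LC50 is the concentration giving 50% loss of protein relative to time zero.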

HL-60(TB) = assay: Cytotoxicity against human HL-60(TB) cells after 48 hrs by SRB assay; conditions: HL-60, 48 h; method in brief: as §1
HCC 2998 = assay: Cytotoxicity against human HCC2998 cells after 48 hrs by SRB assay; conditions: HCC 2998, 48 h; method in brief: as §1
M14 = assay: Cytotoxicity against human M14 cells after 48 hrs by SRB assay; conditions: M14, 48 h; method in brief: as §1
OVCAR-4 = assay: Cytotoxicity against human OVCAR4 cells after 48 hrs by SRB assay; conditions: OVCAR-4, 48 h; method in brief: as §1
[1] = Cytotoxicity against human EKVX cells after 48 hrs by SRB assay; method in brief: as §1
NCI-H226 = assay: Cytotoxicity against human NCI-H226 cells after 48 hrs by SRB assay; conditions: NCI-H226, 48 h; method in brief: as §1
NCI-H23 = assay: Cytotoxicity against human NCI-H23 cells after 48 hrs by SRB assay; conditions: NCI-H23, 48 h; method in brief: as §1
SNB-19 = assay: Cytotoxicity against human SNB19 cells after 48 hrs by SRB assay; conditions: SNB-19, 48 h; method in brief: as §2
SN12C = assay: Cytotoxicity against human SN12C cells after 48 hrs by SRB assay; method in brief: as §1
UO-31 = assay: Cytotoxicity against human UO31 cells after 48 hrs by SRB assay; conditions: UO-31, 48 h; method in brief: as §2
UACC-62 = assay: Cytotoxicity against human UACC62 cells after 48 hrs by SRB assay; conditions: UACC-62, 48 h; method in brief: as §2
KM12 = assay: Cytotoxicity against human KM12 cells after 48 hrs by SRB assay; conditions: KM12, 48 h; method in brief: as §1
SK-MEL-5 = assay: Cytotoxicity against human SK-MEL-5 cells after 48 hrs by SRB assay; conditions: SK-MEL-5, 48 h; method in brief: as §1
HCT-15 = assay: Cytotoxicity against human HCT15 cells after 48 hrs by SRB assay; conditions: HCT-15, 48 h; method in brief: as §1
IGROV-1 = assay: Cytotoxicity against human IGROV1 cells after 48 hrs by SRB assay; conditions: IGROV-1, 48 h; method in brief: as §1
MDA-MB-468 = assay: Cytotoxicity against human MDA-MB-468 cells after 48 hrs by SRB assay; conditions: MDA-MB-468, 48 h; method in brief: as §1
786-0 = assay: Cytotoxicity against human 786-0 cells after 48 hrs by SRB assay; conditions: 786-0, 48 h; method in brief: as §1
PC-3 = assay: Cytotoxicity against human PC3 cells after 48 hrs by SRB assay; conditions: PC-3, 48 h; method in brief: as §1
UACC-257 = assay: Cytotoxicity against human UACC257 cells after 48 hrs by SRB assay; conditions: UACC-257, 48 h; method in brief: as §2
HOP-92 = assay: Cytotoxicity against human HOP92 cells after 48 hrs by SRB assay; conditions: HOP-92, 48 h; method in brief: as §1
BT-549 = assay: Cytotoxicity against human BT549 cells after 48 hrs by SRB assay; conditions: BT-549, 48 h; method in brief: as §1
OVCAR-3 = assay: Cytotoxicity against human OVCAR3 cells after 48 hrs by SRB assay; conditions: OVCAR-3, 48 h; method in brief: as §1
HOP-62 = assay: Cytotoxicity against human HOP62 cells after 48 hrs by SRB assay; conditions: HOP-62, 48 h; method in brief: as §1
MDA-MB-231 = assay: Cytotoxicity against human MDA-MB-231 cells after 48 hrs by SRB assay; conditions: MDA-MB-231, 48 h; method in brief: as §1
DU-145 = assay: Cytotoxicity against human DU145 cells after 48 hrs by SRB assay; conditions: DU-145, 48 h; method in brief: as §1
[2] = read-out: LC50 (the source's name)

COc1cc(C2CC(c3ccc(Nc4ccnc5cc(Cl)ccc45)cc3)=NN2C=O)cc(OC)c1OC (stereo not drawn)
GI50 (MDA-MB-435): 2.1 µM
LC50 (MDA-MB-435): > 100 µM
GI50 (LOX IMVI): 1.89 µM
LC50 (LOX IMVI): 7.83 µM
GI50 (NCI/ADR-RES): 7.88 µM
CC50 (NCI/ADR-RES; [2]): > 100 µM
GI50 (NCI-H460): 4.42 µM
LC50 (NCI-H460): > 100 µM
GI50 (MCF7): 3.23 µM
CC50 (MCF7; [2]): > 100 µM
GI50 (Hs-578T): 3.24 µM
LC50 (50% net cell kill) (Hs-578T): > 100 µM
GI50 (SF-268): 28 µM
LC50 (SF-268): > 100 µM
GI50 (A549): 6.9 µM
CC50 (A549; [2]): > 100 µM
GI50 (SNB-75): 5.19 µM
LC50 (50% net cell kill) (SNB-75): > 100 µM
GI50 (HL-60(TB)): 2.53 µM
CC50 (HL-60(TB); [2]): 75.8 µM
GI50 (HCC 2998): 5.52 µM
LC50 (HCC 2998): > 100 µM
GI50 (M14): 3.75 µM
CC50 (M14; [2]): 48.3 µM
GI50 (OVCAR-4): 3.19 µM
LC50 (OVCAR-4): > 100 µM
GI50 [1]: 11.7 µM
LC50 [1]: > 100 µM
GI50 (NCI-H226): 34.5 µM
LC50 (50% lethal concentration) (NCI-H226): > 100 µM
GI50 (NCI-H23): 20.4 µM
CC50 (NCI-H23; [2]): > 100 µM
GI50 (SNB-19): 18.2 µM
LC50 (SNB-19): > 100 µM
GI50 (SN12C): 4.37 µM
LC50 (50% net cell kill relative to time zero) (SN12C): > 100 µM
GI50 (UO-31): 4.96 µM
LC50 (UO-31): 67.5 µM
GI50 (UACC-62): 2.2 µM
CC50 (UACC-62; [2]): 59.3 µM
GI50 (KM12): 5.87 µM
LC50 (concentration killing 50% of cells) (KM12): > 100 µM
GI50 (SK-MEL-5): 1.98 µM
LC50 (concentration killing 50% of cells present at time zero) (SK-MEL-5): 35.5 µM
GI50 (HCT-15): 3.56 µM
LC50 (concentration killing 50% of cells relative to time zero) (HCT-15): > 100 µM
GI50 (IGROV-1): 22.3 µM
LC50 (concentration killing 50% of cells relative to time zero) (IGROV-1): > 100 µM
GI50 (MDA-MB-468): 1.83 µM
LC50 (MDA-MB-468): 40.9 µM
GI50 (786-0): 2.31 µM
LC50 (786-0): 9.93 µM
GI50 (PC-3): 11.7 µM
LC50 (PC-3): > 100 µM
GI50 (UACC-257): 2.84 µM
LC50 (UACC-257): 55.4 µM
GI50 (HOP-92): 1.83 µM
LC50 (concentration killing 50% of cells) (HOP-92): > 100 µM
GI50 (BT-549): 1.91 µM
LC50 (50% net cell kill vs time zero) (BT-549): 8.23 µM
GI50 (OVCAR-3): 1.91 µM
LC50 (OVCAR-3): 6.03 µM
GI50 (HOP-62): 4.13 µM
LC50 (50% lethal concentration) (HOP-62): 96.1 µM
GI50 (MDA-MB-231): 4.39 µM
LC50 (concentration killing 50% of cells present at time zero) (MDA-MB-231): > 100 µM
GI50 (DU-145): 6.63 µM
LC50 (concentration killing 50% of cells) (DU-145): > 100 µM
